Screens deposited in PubChem by several laboratories.
ABHD5-PLIN5 inh: ABHD5-PLIN5 interaction inhibitors, primary screen, cell lysate, split luciferase complementation, luminescence | Perilipin-5 (Homo sapiens) + 1-acylglycerol-3-phosphate O-acyltransferase ABHD5 (Homo … | Split G. princeps luciferase complementation, 4 h | inhibition, % at 4 µM | 0.78% of 360,000 active | AID 602281, 2012;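 active = inhibition above the mean inhibition across every tested compound plus 3 SD, cut at about 22% in these data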;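 also: 0% = DMSO only wells and the 100% control is not disclosed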
GRK2 inh: compounds blocking aptamer binding on GRK2 – biochemical, human GRK2, bead flow cytometry, HTS, primary screen; Beta-adrenergic receptor kinase 1 (Homo sapiens), P25098; FAM-aptamer displacement from GRK2; AID 488847, 2010; 0.59% of 330,000 active; inhibition of aptamer binding, % at 10 µM;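 active = inhibition of aptamer binding above 40%, roughly 3 SD of noise, on plates passing a quality check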;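 also: median bead fluorescence of bound FAM aptamer so fluorescent compounds give negative values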
NadD inh: inhibitors of S. aureus NadD, primary screen, biochemical, colorimetric, uHTS; Nicotinate-nucleotide adenylyltransferase NadD (Staphylococcus aureus N315); purified NadD enzyme, colorimetric absorbance read-out; inhibition, % at 20 µM; 0.78% of 360,000 active; AID 602399, 2012; in the data active = inhibition above about 26%
Beta2AR agonist: beta2AR agonists driving receptor internalization, primary screen, cell-based, FAP fluorogen, flow cytometry | Beta-2 adrenergic receptor (Homo sapiens), P07550 | Am2.2-beta2AR cells | 0.43% of 340,000 active | response, % (test concentration not listed) | AID 504454, 2011;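 active = response above a set limit, near 3 SD of response in nonfluorescent compounds, cut at about 42% in these data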
Target sequence (P07550 whole entry, looked up): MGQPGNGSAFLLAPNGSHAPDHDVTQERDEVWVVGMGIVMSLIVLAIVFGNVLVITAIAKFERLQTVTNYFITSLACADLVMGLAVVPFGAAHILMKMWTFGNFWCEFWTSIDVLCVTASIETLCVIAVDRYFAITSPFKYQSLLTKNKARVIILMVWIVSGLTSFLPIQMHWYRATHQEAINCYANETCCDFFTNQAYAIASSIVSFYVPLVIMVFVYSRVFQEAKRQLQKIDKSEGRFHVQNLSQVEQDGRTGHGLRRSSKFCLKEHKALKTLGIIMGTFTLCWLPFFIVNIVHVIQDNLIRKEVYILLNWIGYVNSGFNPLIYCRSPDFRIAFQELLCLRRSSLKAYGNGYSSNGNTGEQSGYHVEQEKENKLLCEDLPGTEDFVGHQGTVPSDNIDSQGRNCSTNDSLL
SENP1 inh: human SENP1 catalytic domain inhibitors, primary screen, biochemical, FRET, uHTS; recombinant SENP1 catalytic domain, CyPet-SUMO1-YPet FRET cleavage; inhibition, % at 10 µM; 0.21% of 360,000 active; AID 624204, 2012;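 active = inhibition at least 30% at 10 µM, raw YFP signal under a set limit, fluorescence ratio 0.5 to 1.5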;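 also: 0% = enzyme with DMSO and 100% = no enzyme wells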
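Material: hSENP1 catalytic domain, recombinant; medium: Tris pH 8 with BME, BSA, NP40 and catalase; compound: single concentration of 10 µM compound, 0.5% DMSO final; technique: FRET read of cyan and yellow fluorescence; timing: 50 min enzyme reaction, room temperature, light-protected; reagent: SFCypet-SUMO1-SFYpet substrate at 25 nM; control set: no-enzyme low, enzyme-DMSO high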
ABHD5 PLIN5 conf: ABHD5-PLIN5 interaction inhibitors, confirmation, biochemical, luminescence; AID 651612, 2012; 67% of 2,200 active; shares compounds with ABHD5-PLIN5 inh; inhibition, % at 4 µM; in the data active = inhibition above about 23%;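 also: 0% = DMSO vehicle wells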
HNF4 split-luc: HNF4 dimerization inhibitors, counter-screen for ABHD5-PLIN5 interaction inhibitor project, biochemical, split-luciferase complementation, luminescence; shares compounds with ABHD5-PLIN5 inh; inhibition, % at 4 µM; 77% of 2,200 active;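 active = mean inhibition across replicate wells exceeding the computed hit threshold, cut at about 13% in these data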;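 also: light from luciferase halves that rejoin when HNF4 fusion proteins dimerize; 0% = DMSO only wells and the 100% control is not given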
Active calls of the source: *; . = no result given. Hits are enriched below; roughly 2.5% of the tested compounds scored in any of these assays.

SMILES	ABHD5-PLIN5 inh	GRK2 inh	NadD inh	Beta2AR agonist	SENP1 inh	ABHD5 PLIN5 conf	HNF4 split-luc
Cc1oc(=O)c(NC(=O)c2ccc(Cl)cc2)cc1C(=O)c1ccccc1	46*	6	-6	2	-2	11	95*
O=C1CC(N(CCc2ccccc2)C(=S)Nc2ccccc2)C(=O)N1c1ccc(Br)cc1 (stereo not drawn)	-8	1	3	13	-11	.	.
Cc1cc(C)c2nc(NNC(=O)c3ccc(S(=O)(=O)N4CCCC(C)C4)cc3)sc2c1 (stereo not drawn)	23*	6	15	12	26	59*	.
COC(=O)[C@]1(CC(C)C)N[C@H](c2ccc(-c3ccc(F)cc3)cc2)[C@@H]2C(=O)N(C)C(=O)[C@@H]21	0	0	1	4	0	.	.
O=C(NC1CCCCC1)C(c1ccccc1F)n1c(=O)c(-c2ccco2)nc2ccccc21 (stereo not drawn)	72*	.	.	.	-38	85*	31*
COc1ccc(CNC(=O)c2cc3c(=O)n4ccccc4nc3n(Cc3cccnc3)c2=N)cc1	15	0	8	18	-31	.	.
O=C(Cc1ccccc1)N/N=C/c1ccc(-c2ccc([N+](=O)[O-])cc2)o1	5	0	0	-4	-28	.	.
C#CCN(C[C@@H]1[C@@H](OC(=O)NCCCCCC)[C@@H](OC(=O)NCCCCCC)Cn2c(=O)n(CCCCCC)c(=O)n21)S(=O)(=O)c1ccc(C)cc1	8	.	-1	.	2	.	.
O=C(C=Cc1ccccc1)CC(c1ccccc1)N1CCOCC1 (stereo not drawn)	77*	.	-6	5	1	100*	95*
Cc1cc(NC(=O)COC(=O)C2CC(=O)N(c3cccc(C)c3C)C2)no1 (stereo not drawn)	3	0	4	1	2	.	.
CCCCn1c(=NC(=O)c2ccco2)c(C(=O)OCC)cc2c(=O)n3cccc(C)c3nc21	37*	6	3	13	-32	10	14*
CCCCn1c(SCC(=O)NCc2ccco2)nnc1-c1ccoc1C	24*	8	20	2	-14	55*	28*
CC1=CC(C)(C)Nc2ccc(OC(=O)c3cccnc3)cc21	78*	1	5	11	-44	97*	72*
Cc1cccc(CS(=O)(=O)c2ncc(Cl)c(C(=O)NCc3ccc4c(c3)OCO4)n2)c1	49*	2	-16	13	1	87*	105*
COC(=O)c1ccc(NC(=O)c2nc(S(=O)(=O)Cc3cccc(C)c3)ncc2Cl)cc1	44*	0	-8	29	2	92*	95*
Cc1ccc(S(=O)(=O)c2ncccc2[N+](=O)[O-])cc1	43*	0	-6	-74	2	55*	70*
CN(CCO)c1cccc2c1S(=O)(=O)N[C@H](Cc1ccccc1)CO2	-1	.	-2	.	0	.	.
CCCCCCCCCCCCCCCC[n+]1cccc2ccccc21	35*	0	53*	28	2	16	-3
O=C(C[C@H]1C[C@H](C(=O)N2CCOCC2)[C@@]2(CCC3CCCC3)c3[nH]c4cc(-c5ccco5)ccc4c3CCN2C1=O)NCc1cccc(C(F)(F)F)c1	23*	0	23	3	-39	8	2
Cc1c(C)c(C)c(S(=O)(=O)NCCC(=O)N2CCN(Cc3ccc(C#N)cc3)CC2)c(C)c1C	10	6	1	-4	-1	.	.
Cc1ccccc1C(=O)N1CCC(C(=O)N2CCN(c3ncccn3)CC2)CC1	4	6	1	-2	2	.	.
CCc1ccc(NC(=O)c2nc(S(=O)(=O)Cc3ccccc3)ncc2Cl)cc1	77*	0	-3	52*	-1	89*	89*
COc1ccccc1C1c2[nH]c3ccccc3c2CCN1Cc1ccc(NC(C)=O)s1 (stereo not drawn)	1	0	-3	16	-24	.	.
Cc1ccc(NC(=O)CN2C(=O)N/C(=C/c3cc(C)n(-c4ccc(C(=O)O)cc4)c3C)C2=O)cc1	-6	.	11	-2	-25	.	.
COc1ccc(CCNC(=O)CN(c2cccc([N+](=O)[O-])c2)S(C)(=O)=O)cc1OC	82*	1	-7	0	2	7	5
SMILES	ABHD5-PLIN5 inh	GRK2 inh	NadD inh	Beta2AR agonist	SENP1 inh	ABHD5 PLIN5 conf	HNF4 split-luc
Cc1ccc(/C=C/C(=O)N2CC(C)CC(C)C2)o1 (stereo not drawn)	28*	0	2	5	-5	23*	36*
O=S(=O)(NN1CCOCC1)c1cc(Cl)cc(Cl)c1O	-36	28	-4	-1	2	.	.
CCCCn1c(=O)cc(N2CCOCC2)[nH]c1=O	25*	3	-4	12	-1	2	2
CCCNC(=O)C(Cc1cccc(C#N)c1)NC(=O)c1cccc([N+](=O)[O-])c1 (stereo not drawn)	1	0	1	-8	2	.	.
O=C(O)CCC(=O)Nc1sc2c(c1C(=O)Nc1ccccc1)CCCCC2	24*	2	1	10	-50	9	-15
CCOc1ccc(NS(=O)(=O)c2ccc(C(=O)NCCN3CCOCC3)cc2)cc1	17	3	1	7	0	.	.
O=C1NC[C@H](Cc2ccccc2)N(CC2CCN(CCCC3CCCC3)CC2)C1=O	5	.	0	-7	0	.	.
CCCCN(C(=O)C1CSC2(C)CCC(=O)N12)c1c(N)n(CC(C)C)c(=O)[nH]c1=O (stereo not drawn)	-1	3	0	-6	2	.	.
OCCNc1nc(-c2ccccc2)c2cc(Br)ccc2n1	2	3	-2	-1	-69	.	.
Cn1nnnc1Sc1ncnc2scc(-c3ccc(F)cc3)c12	5	0	10	10	-54	.	.
COc1ccc(CCN2CC(C(=O)NC3CCOCC3)CCC2=O)cc1 (stereo not drawn)	0	0	-2	4	1	.	.
CCCCCCCN1CCN=C1N(C)C	6	1	-3	1	2	.	.
O=C(/C=C\c1cccs1)c1c(O)ccc2ccc(=O)oc12	25*	5	-2	-2	-18	34*	37*
O=C1CC(c2ccc3c(c2)OCCO3)Oc2ccccc21 (stereo not drawn)	5	0	-10	-3	1	.	.
CC(=O)c1ccc2noc(-c3ccccc3)c2c1	28*	1	3	10	-53	31*	49*
O=C(NCc1ccco1)c1cccc2c1C(=O)c1ccc(N3CCCC3)cc1S2(=O)=O	26*	0	-1	8	-32	33*	73*
O=C(NC1CCCCC1)C(c1ccnc2ccccc12)n1c(=O)c(-c2ccco2)nc2ccccc21 (stereo not drawn)	55*	.	.	.	-50	50*	8
